The record followed here is ChEMBL document CHEMBL1944609, “Niphatenones, glycerol ethers from the sponge Niphates digitalis block androgen receptor transcriptional activity in prostate cancer cells: structure elucidation, synthesis, and biological activity” (J Med Chem, 2012).

Activity calls are given as the source filed them. No cut-off for these calls is given here.

For experiment [1], the target named is T1, Androgen receptor (Homo sapiens) (UniProt P10275).
T1 sequence (whole entry): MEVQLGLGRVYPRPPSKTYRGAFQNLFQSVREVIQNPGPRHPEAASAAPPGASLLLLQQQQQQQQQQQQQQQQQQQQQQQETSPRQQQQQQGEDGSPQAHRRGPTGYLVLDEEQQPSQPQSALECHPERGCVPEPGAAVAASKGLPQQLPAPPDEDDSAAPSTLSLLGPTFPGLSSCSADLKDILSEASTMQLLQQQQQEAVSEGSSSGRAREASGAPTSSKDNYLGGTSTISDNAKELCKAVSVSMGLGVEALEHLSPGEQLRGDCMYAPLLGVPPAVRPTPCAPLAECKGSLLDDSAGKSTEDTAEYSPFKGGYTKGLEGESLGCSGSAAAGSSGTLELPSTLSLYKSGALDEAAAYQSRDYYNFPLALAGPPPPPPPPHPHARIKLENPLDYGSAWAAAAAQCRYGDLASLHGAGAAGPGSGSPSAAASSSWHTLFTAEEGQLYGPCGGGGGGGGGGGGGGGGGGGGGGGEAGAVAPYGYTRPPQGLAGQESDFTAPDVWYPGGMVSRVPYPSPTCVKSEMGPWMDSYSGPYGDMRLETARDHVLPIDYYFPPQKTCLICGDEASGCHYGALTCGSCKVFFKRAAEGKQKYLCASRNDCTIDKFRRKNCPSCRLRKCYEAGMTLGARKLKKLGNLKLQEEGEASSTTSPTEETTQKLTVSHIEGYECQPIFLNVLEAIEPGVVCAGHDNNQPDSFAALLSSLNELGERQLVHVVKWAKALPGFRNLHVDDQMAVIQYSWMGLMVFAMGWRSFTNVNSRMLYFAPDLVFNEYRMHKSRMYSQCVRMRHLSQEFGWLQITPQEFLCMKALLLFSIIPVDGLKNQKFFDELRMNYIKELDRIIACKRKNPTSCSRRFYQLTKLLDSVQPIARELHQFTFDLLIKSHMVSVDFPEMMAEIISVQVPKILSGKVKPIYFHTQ
The experiment is described as follows: Antagonist activity at androgen receptor in human LNCAP cells transfected with p6.1-luciferase assessed as inhibition of R1881-induced transcriptional activity at 7 uM pretreated 1 hr prior to R1881 addition measured after 48 hrs by luciferase reporter gene assay. The class given is functional, cell-based. Put shortly: (§1)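 LNCaP cells were transfected using lipofectin in serum-free, phenol red-free medium with PSA (6.1 kb) luciferase (0.5 μg/well) plus empty vector (1 μg/well) for 24 h. Cells were then given a 1 h compound pretreatment before R1881 was added. After 48 h, luciferase was read and normalized to Bradford protein, expressed as % of the R1881 + DMSO vehicle maximum. Data are mean ± SD of three experiments, each in triplicate.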
Background: Reporter assays use an easily measured gene product as a stand-in for the process of interest.

Another experiment relates to LNCaP. The experiment is described as follows: Antiproliferative activity against R1881-stimulated human LNCAP cells expressing androgen receptor at 14 uM treated 1 hr before R1881 addition measured after 72 hrs by BrdU incorporation assay. The format is functional, cell-based. The method, boiled down: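 LNCaP cells were seeded for 24 h in phenol red-free RPMI 1640 with 0.5% FBS and penicillin/streptomycin, then pretreated for 1 h before 0.1 nM R1881. After 72 h, BrdU was added for 2 h, then cells were fixed and incubated with anti-BrdU-POD for 1.5 h; absorbance was read at 570 nm. Data are mean ± SD of three experiments, 6 technical replicates each, analyzed by Student's t test versus R1881.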

Another experiment deals with PC-3. The experiment in a line: Antiproliferative activity against androgen receptor deficient human PC3 cells at 14 uM after 24 hrs by BrdU incorporation assay. The format is functional, cell-based. The method, boiled down: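 PC3 cells were seeded for 24 h in phenol red DMEM with 5% FBS and penicillin/streptomycin, then pretreated for 1 h and cultured 24 h. BrdU was added for 2 h, then cells were fixed and incubated with anti-BrdU-POD for 1.5 h; absorbance was read at 570 nm. Data are mean ± SD of three experiments, 6 technical replicates each, analyzed by Student's t test.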
(Incorporation of labelled thymidine or its analogues reports DNA synthesis.)

The target in experiment [2] is T1, Androgen receptor (Homo sapiens). The experiment is described as follows: Antagonist activity at androgen receptor in human LNCAP cells transfected with p6.1-luciferase assessed as inhibition of R1881-induced transcriptional activity at 3.5 uM pretreated 1 hr prior to R1881 addition measured after 48 hrs by luciferase reporter gene assay. The format is functional, cell-based. The method, boiled down: as §1

Experiment [3] shares this target. The experiment in a line: Binding affinity to AF1 region of N-terminus domain androgen receptor at 20 uM after 50 mins by coomassine blue staining based SDS-PAGE analysis. The method, boiled down:
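Recombinant AR AF1 (purified by Ni2+-agarose, then size exclusion) at 10 μM was incubated on ice for 50 min with 20 μM alkyne probe in DMSO, or DMSO alone. The reaction was then diluted in half and click-labeled with 10 μM fluorescein azide, 0.1 mM ascorbate and 0.1 mM Cu(II)-TBTA for 30–40 min at RT. Labeling of the AF1 band was read as fluorescence on SDS-PAGE.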

As for `CCCCCCCCCCCCC(=O)/C=C/CCCOC[C@@H](O)COCCOCCOCCO`, the inhibition (usually how much of the control response was suppressed) in experiment [1] is “Active”.

`CCCCCCCCCCCCC(=O)/C=C/CCCOC[C@@H]1COC(C)(C)O1`: the inhibition entry in experiment [1] is “Active”.

In the case of `CCCCCCCCCCCCC(=O)/C=C/CCCOC[C@H](O)CO`, in experiment [1], the inhibition entry is “Active”. Besides, the result with LNCaP was Active. Besides, the outcome in the experiment on PC-3 was inactive.

With `CC(=O)/C=C/CCCOC[C@H](O)CO`, the inhibition result in experiment [1] is “inactive”.

Take `CCCCCCCCCCCCC(=O)/C=C/CCCOC[C@@H](O)CCl`: the inhibition result in experiment [1] was “Active”.

As to `CCCCCCCCCCCCC(=O)/C=C/CCCCC[C@H](O)CO`, in experiment [1], the inhibition entry was “Active”.

For the molecule `CCCCCCCCCCC/C=C/C(=O)CCCCOC[C@H](O)CO`, the inhibition entry in experiment [1] is “Active”.

On to `CCCCCCCCCCCCC(=O)CCCCCOC[C@H](O)CO`, for which the inhibition result in experiment [1] was “Active”.

For the molecule `CCCCCCCCCCCCCCCCCC(=O)/C=C/CCCOC[C@H](O)CO`, in experiment [2], the inhibition entry is “Active”.

For the molecule `C#CCOC[C@@H](O)COCCC/C=C/C(=O)CCCCCCCCCCCC`, the inhibition result in experiment [1] was “Active”. Moreover, the outcome in experiment [3] was Active.

For the molecule `CCCCCCCCCCC/C=C/C(=O)CCCCOC[C@@H](O)CO`, in experiment [1], the inhibition result is “inactive”.

In the case of `CCCCCCCCCCCCC(=O)/C=C/CCCOC[C@H]1CO1`, the inhibition entry in experiment [1] is “Active”.

Regarding `CCCCCCCCCCCCC(=O)/C=C/CCCOC[C@@H](O)CO`, the inhibition in experiment [1] turned out to be 50%. Moreover, the outcome in the experiment with LNCaP was Active. In the experiment with PC-3, the outcome was inactive.
